# Measurements taken from ChEMBL document CHEMBL4339195, “Di-aryl Sulfonamide Motif Adds π-Stacking Bulk in Negative Allosteric Modulators of the NMDA Receptor” (ACS Med Chem Lett, 2019).
# Tests used:
# Format in all cases: cell-based
# [1] = biological target: T1, Glycine receptor subunit alpha-1 (Rattus norvegicus) (UniProt P07727); assay: Negative allosteric modulation of rat glycine alpha1 expressed in Xenopus laevis oocytes assessed as inhibition of glycine-induced current response at 30 uM at -40 mV holding potential by two-electrode voltage clamp method relative to glycine alone
# T1 sequence (whole entry): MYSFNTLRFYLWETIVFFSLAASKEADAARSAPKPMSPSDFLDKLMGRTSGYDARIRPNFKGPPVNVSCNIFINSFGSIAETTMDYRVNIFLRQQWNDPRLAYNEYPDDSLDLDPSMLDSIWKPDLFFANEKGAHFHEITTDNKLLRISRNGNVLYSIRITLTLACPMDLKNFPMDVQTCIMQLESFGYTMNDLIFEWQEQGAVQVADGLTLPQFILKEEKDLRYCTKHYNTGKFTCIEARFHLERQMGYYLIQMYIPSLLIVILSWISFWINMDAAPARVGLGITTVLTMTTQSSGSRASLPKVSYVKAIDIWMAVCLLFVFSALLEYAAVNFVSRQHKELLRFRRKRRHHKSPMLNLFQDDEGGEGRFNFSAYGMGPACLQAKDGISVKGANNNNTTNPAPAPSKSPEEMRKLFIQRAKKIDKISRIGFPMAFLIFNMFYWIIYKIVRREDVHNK
# Method in brief: (§1)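 Oocyte two-electrode voltage clamp at -40 mV holding. Test compound co-applied with agonist; response given as percent of the mean of control and recovery currents to agonist alone. Agonists: 100 µM glutamate (AMPA, kainate), 100 µM GABA (GABA receptors), 100 µM glycine (glycine receptor), 100 µM serotonin (5-HT3A), 9 µM ATP (P2X), 1 µM acetylcholine (nicotinic).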
# [2] = biological target: T2, Ionotropic glutamate receptor NMDA 1/2D (Rattus norvegicus) (UniProt P35439+Q62645); assay: Potency index, ratio of NP11999 IC50 to test compound IC50 for negative allosteric modulation of recombinant rat GluN1/GluN2D expressed in Xenopus laevis oocytes assessed as inhibition of glutamate/glycine-induced current response
# [3] = test system: Glutamate receptor 4 (Homo sapiens), P48058 [L505Y]; assay: Negative allosteric modulation of human GluA4 L505Y mutant expressed in Xenopus laevis oocytes assessed as inhibition of glutamate-induced current response at 30 uM at -40 mV holding potential by two-electrode voltage clamp method relative to glutamate alone; method in brief: as §1
# Chain of Glutamate receptor 4 (Homo sapiens), P48058 [L505Y] (P48058 whole entry L505Y): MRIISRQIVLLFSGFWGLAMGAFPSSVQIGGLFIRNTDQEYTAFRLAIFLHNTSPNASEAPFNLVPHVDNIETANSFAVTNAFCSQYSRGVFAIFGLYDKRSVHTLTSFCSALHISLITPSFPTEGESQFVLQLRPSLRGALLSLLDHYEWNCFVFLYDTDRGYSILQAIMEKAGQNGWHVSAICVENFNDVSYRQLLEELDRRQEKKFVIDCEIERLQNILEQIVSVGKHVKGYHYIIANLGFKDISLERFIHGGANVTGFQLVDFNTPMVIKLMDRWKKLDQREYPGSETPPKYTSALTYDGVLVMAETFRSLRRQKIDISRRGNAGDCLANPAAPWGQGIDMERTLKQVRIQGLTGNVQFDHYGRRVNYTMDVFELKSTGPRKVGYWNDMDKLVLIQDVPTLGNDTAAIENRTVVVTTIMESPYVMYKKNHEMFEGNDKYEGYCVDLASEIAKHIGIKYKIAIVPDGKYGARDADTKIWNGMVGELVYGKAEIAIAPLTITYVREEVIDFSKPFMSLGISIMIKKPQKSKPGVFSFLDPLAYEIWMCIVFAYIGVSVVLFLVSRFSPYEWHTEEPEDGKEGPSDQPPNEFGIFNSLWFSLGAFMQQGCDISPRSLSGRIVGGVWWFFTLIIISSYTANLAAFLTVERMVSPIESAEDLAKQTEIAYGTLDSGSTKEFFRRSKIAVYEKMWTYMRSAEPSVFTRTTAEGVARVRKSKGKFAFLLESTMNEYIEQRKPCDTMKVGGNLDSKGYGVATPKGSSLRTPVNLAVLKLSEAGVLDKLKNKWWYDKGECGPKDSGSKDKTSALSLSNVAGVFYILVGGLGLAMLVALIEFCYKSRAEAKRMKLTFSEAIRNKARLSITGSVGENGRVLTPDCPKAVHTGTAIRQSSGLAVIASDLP
# [4] = biological target: Glutamate NMDA receptor; Grin1/Grin2c (Rattus norvegicus, UniProt P35439+Q00961); assay: Negative allosteric modulation of recombinant rat GluN1/GluN2C expressed in Xenopus laevis oocytes assessed as inhibition of glutamate/glycine-induced current response at -40 mV holding potential by two-electrode voltage clamp method
# Method in brief: (§2)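 Oocytes recorded while the drug is co-applied with a maximally effective 100 µM glutamate plus 30 µM glycine. Response is expressed as percent of the glutamate/glycine control. IC50 comes from a Hill fit to the average composite concentration-response curve. 8-16 oocytes from 2-3 frogs per compound and receptor.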
# [5] = biological target: Ionotropic glutamate receptor NMDA 1/2D (Rattus norvegicus, UniProt P35439+Q62645); assay: Negative allosteric modulation of recombinant rat GluN1/GluN2D expressed in Xenopus laevis oocytes assessed as inhibition of glutamate/glycine-induced current response at -40 mV holding potential by two-electrode voltage clamp method; method in brief: as §2
# [6] = biological target: T2, Ionotropic glutamate receptor NMDA 1/2D (Rattus norvegicus); assay: Negative allosteric modulation of recombinant rat GluN1/GluN2D expressed in Xenopus laevis oocytes assessed as inhibition of glutamate/glycine-induced current response at saturated concentration at -40 mV holding potential by two-electrode voltage clamp method relative to glutamate/glycine
# Method in brief: (§3)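 Hill fit of the composite concentration-response curve in oocytes, with agonist 100 µM glutamate plus 30 µM glycine. Residual response in saturating compound is either fixed at 0 or fitted. 8-16 oocytes from 2-3 frogs.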
# [7] = biological target: Glutamate receptor ionotropic, kainate 2 (Rattus norvegicus) (UniProt P42260); assay: Negative allosteric modulation of rat GluK2 expressed in Xenopus laevis oocytes assessed as inhibition of glutamate-induced current response at 30 uM at -40 mV holding potential in presence of concanavalin A by two-electrode voltage clamp method relative to glutamate alone; method in brief: as §1
# Chain of Glutamate receptor ionotropic, kainate 2 (Rattus norvegicus) (P42260 whole entry): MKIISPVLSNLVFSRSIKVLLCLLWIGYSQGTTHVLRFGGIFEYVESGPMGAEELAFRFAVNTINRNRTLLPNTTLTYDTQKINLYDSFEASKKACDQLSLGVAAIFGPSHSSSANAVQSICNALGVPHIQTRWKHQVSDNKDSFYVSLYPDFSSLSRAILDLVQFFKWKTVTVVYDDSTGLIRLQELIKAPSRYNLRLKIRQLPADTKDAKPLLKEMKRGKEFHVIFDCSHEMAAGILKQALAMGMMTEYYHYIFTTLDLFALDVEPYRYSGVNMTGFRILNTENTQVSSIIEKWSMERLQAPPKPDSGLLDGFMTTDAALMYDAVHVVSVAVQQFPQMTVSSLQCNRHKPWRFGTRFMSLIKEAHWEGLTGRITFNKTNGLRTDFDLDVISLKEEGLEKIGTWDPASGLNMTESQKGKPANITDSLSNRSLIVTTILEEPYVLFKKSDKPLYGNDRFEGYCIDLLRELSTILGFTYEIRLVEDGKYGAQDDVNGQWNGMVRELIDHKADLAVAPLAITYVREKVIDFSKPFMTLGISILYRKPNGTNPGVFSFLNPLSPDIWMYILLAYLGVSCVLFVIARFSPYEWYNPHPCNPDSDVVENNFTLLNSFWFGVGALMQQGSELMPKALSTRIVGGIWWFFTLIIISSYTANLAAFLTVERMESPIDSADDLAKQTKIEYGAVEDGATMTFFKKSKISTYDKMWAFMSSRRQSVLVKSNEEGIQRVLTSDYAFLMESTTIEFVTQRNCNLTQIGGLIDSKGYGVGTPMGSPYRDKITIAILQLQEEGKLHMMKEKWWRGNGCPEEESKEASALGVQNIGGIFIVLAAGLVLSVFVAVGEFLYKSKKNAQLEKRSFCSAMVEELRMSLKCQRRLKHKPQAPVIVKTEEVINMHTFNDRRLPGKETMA
# [8] = biological target: T2, Ionotropic glutamate receptor NMDA 1/2D (Rattus norvegicus); assay: Negative allosteric modulation of recombinant rat GluN1/GluN2D expressed in Xenopus laevis oocytes assessed as inhibition of glutamate/glycine-induced current response at 30 uM at -40 mV holding potential by two-electrode voltage clamp method relative to glutamate/glycine; conditions: values are per cent of control; method in brief: as §2
# Rattus norvegicus [9] = species on record: Rattus norvegicus; assay: Negative allosteric modulation of rat GABAA alpha1beta2gamma2S expressed in Xenopus laevis oocytes assessed as inhibition of GABA-induced current response at 30 uM at -40 mV holding potential by two-electrode voltage clamp method relative to GABA alone; method in brief: as §1
# [10] = biological target: T3, Glutamate NMDA receptor; Grin1/Grin2c (Rattus norvegicus) (UniProt P35439+Q00961); assay: Potency index, ratio of NP11999 IC50 to test compound IC50 for negative allosteric modulation of recombinant rat GluN1/GluN2C expressed in Xenopus laevis oocytes assessed as inhibition of glutamate/glycine-induced current response
# [11] = biological target: Glutamate NMDA receptor; Grin1/Grin2b (Rattus norvegicus, UniProt P35439+Q00960); assay: Negative allosteric modulation of recombinant rat GluN1/GluN2B expressed in Xenopus laevis oocytes assessed as inhibition of glutamate/glycine-induced current response at -40 mV holding potential by two-electrode voltage clamp method; method in brief: as §2
# Chain of Glutamate NMDA receptor; Grin1/Grin2b (Q00960 whole entry, other chains not shown): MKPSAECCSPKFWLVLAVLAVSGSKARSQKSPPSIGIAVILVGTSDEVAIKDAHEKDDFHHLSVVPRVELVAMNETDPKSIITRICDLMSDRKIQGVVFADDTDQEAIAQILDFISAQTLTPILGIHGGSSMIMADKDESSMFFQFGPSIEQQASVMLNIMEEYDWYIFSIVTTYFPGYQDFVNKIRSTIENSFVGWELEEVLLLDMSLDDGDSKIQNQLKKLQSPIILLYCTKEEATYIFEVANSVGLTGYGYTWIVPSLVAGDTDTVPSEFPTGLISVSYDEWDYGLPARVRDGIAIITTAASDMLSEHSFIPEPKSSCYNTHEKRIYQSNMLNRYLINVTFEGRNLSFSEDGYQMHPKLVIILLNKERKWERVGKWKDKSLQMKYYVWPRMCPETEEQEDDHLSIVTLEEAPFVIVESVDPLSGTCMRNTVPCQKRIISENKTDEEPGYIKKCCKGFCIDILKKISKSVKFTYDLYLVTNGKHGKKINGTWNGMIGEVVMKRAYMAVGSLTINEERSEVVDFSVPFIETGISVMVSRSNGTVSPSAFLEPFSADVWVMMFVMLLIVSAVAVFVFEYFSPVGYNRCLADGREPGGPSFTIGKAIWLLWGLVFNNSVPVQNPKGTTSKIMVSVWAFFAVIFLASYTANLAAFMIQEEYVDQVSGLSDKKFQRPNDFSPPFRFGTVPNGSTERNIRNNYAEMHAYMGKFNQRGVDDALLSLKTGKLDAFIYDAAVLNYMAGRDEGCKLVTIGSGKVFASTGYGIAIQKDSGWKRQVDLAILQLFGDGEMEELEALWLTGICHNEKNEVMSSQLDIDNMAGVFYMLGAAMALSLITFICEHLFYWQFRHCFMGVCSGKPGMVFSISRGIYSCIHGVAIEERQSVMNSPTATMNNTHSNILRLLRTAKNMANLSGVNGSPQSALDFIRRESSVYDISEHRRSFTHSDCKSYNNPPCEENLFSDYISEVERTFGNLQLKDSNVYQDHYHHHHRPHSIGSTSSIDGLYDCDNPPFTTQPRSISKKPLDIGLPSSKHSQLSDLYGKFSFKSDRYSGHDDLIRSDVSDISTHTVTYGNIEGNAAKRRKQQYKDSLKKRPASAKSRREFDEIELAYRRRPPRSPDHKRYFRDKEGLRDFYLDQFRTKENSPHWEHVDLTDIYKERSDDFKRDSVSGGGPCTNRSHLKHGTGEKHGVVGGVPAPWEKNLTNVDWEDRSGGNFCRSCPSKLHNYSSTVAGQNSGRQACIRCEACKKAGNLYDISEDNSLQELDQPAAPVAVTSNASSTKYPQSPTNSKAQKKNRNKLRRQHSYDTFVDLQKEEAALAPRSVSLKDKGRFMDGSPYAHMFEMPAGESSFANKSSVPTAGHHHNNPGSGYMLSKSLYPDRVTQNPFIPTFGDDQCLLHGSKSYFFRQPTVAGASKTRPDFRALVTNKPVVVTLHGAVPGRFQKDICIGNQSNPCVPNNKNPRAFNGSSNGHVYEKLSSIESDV
# Rattus norvegicus [12] = species on record: Rattus norvegicus; assay: Negative allosteric modulation of rat GABAA rho expressed in Xenopus laevis oocytes assessed as inhibition of GABA-induced current response at 30 uM at -40 mV holding potential by two-electrode voltage clamp method relative to GABA alone; method in brief: as §1
# Homo sapiens = species on record: Homo sapiens; assay: Negative allosteric modulation of human GluA2 R607Q mutant expressed in Xenopus laevis oocytes assessed as inhibition of glutamate-induced current response at 30 uM at -40 mV holding potential by two-electrode voltage clamp method relative to glutamate alone; method in brief: as §1
# [13] = biological target: P2X receptor (Homo sapiens) (UniProt P51575+Q99571+Q9UBL9+O15547+P56373+Q99572+Q93086); assay: Negative allosteric modulation of human P2X expressed in Xenopus laevis oocytes assessed as inhibition of ATP-induced current response at 30 uM at -40 mV holding potential by two-electrode voltage clamp method relative to ATP alone; method in brief: as §1
# [14] = biological target: T3, Glutamate NMDA receptor; Grin1/Grin2c (Rattus norvegicus); assay: Negative allosteric modulation of recombinant rat GluN1/GluN2C expressed in Xenopus laevis oocytes assessed as inhibition of glutamate/glycine-induced current response at saturated concentration at -40 mV holding potential by two-electrode voltage clamp method relative to glutamate/glycine; method in brief: as §3
# [15] = biological target: CHRNA1/CHRNB1/CHRNG/CHRND (Rattus norvegicus) (UniProt P25109+P25108+P25110+P18916); assay: Negative allosteric modulation of rat alpha1betagammadelta nACHR expressed in Xenopus laevis oocytes assessed as inhibition of acetylcholine-induced current response at 30 uM at -40 mV holding potential by two-electrode voltage clamp method relative to acetylcholine alone; method in brief: as §1
compound,measurement,setting,value
CCN(CC)C(=O)Oc1ccc(C(=O)Nc2cccc(CCNS(=O)(=O)c3ccccc3)c2)cc1,inhibition,[1],30%
same,Ratio IC50,[2],< 6
same,inhibition,[3],86%
same,IC50,[4],2400 nM
same,IC50,[5],1700 nM
same,inhibition,[6],0%
same,inhibition,[7],92%
same,residual activity,[8],8.9 to 9%
same,inhibition,Rattus norvegicus [9],90%
same,Ratio IC50,[10],< 6
same,IC50,[11],7600 nM
same,inhibition,Rattus norvegicus [12],98%
same,inhibition,Homo sapiens,95%
same,inhibition,[13],80%
same,inhibition,[14],0%
same,inhibition,[15],27%
